Data set [1] concerns HCT-116. Briefly: Inhibition of Beta-catenin/TCF complex binding to DNA in human HCT116 cells at 5 to 10 uM after 30 mins by electrophoretic mobility shift assay. The class given is cell-based. In a few lines: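 HCT116 cells (1 × 10^6) treated 30 min. Nuclear extract made by NP-40 hypotonic lysis, then 420 mM NaCl hypertonic extraction; protein by Bradford. Binding: 8 μg nuclear protein with 1.5 pmol biotin-labeled TCF binding probe, 15 °C for 30 min, read by EMSA against vehicle-treated cells.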

In data set [2] the test system is Mus musculus. Briefly: In vivo inhibition of Wnt/beta-catenin signaling pathway in human HCT116 cells xenografted in BALB/c-nu mouse assessed as downregulation of NKD1 mRNA expression at 10 to 20 mg/kg, ip administered 3 times per week measured after 4 weeks by real-time PCR analysis. In kind it is functional, organism-based. As to conditions: HCT-116. In a few lines:
(§1)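 Frozen tumors from ip-dosed HCT116 xenograft mice were extracted with TRI reagent and reverse-transcribed. SYBR Green real-time PCR run 40 cycles of 95/56/72 °C. Expression by 2^−ΔΔCT normalized to β-actin, relative to vehicle-treated controls; quadruplicate.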

The subject of data set [3] is HCT-116. Kind of data set: Cytotoxicity against human HCT116 cells assessed as growth inhibition after 48 hrs by SRB assay. In kind it is functional, cell-based. The settings on record: HCT-116, 48 h. In a few lines:
(§2)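 HCT116 cells seeded at 6 × 10^3/well and grown 24 h. Day-zero plates fixed; others exposed 24, 48 or 72 h. Fixed with 10% TCA, stained with 0.4% SRB in 1% acetic acid, dye taken up in 10 mM Tris pH 10.0, read at 515 nm. Proliferation % = (compound − day zero)/(control − day zero) × 100. IC50 by nonlinear regression; four determinations.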

Data set [4] has as its system HCT-116. Kind of data set: Cytotoxicity against human HCT116 cells assessed as growth inhibition after 72 hrs by SRB assay. In kind it is functional, cell-based. As to conditions: HCT-116, 72 h. In a few lines:
as §2

Data set [5] relates to HCT-116. Briefly: Inhibition of Wnt/beta-catenin signaling pathway in human HCT116 cells assessed as downregulation of CMYC protein expression at 5 to 10 uM after 24 to 48 hrs by Western blot analysis. The class given is cell-based. In a few lines:
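HCT116 cells treated 24 or 48 h. Lysed in RIPA buffer; equal protein run on 8−13% SDS-PAGE, blotted to PVDF, probed for β-catenin, c-myc and cyclin D1, detected by ECL. β-Actin served as internal standard; four determinations.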

In a further data set the test system is HEK293. Briefly: Inhibition of Wnt/beta-catenin (unknown origin) signaling pathway expressed in HEK293 cells assessed as inhibition of TCF4 transcriptional activity at 5 to 40 uM after 24 hrs by FOPflash reporter gene assay. The class given is cell-based. As to conditions: Homo sapiens. In a few lines:
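HEK293 cells seeded at 1.5 × 10^4/well. After 24 h, lipofected with 0.1 μg TOPflash or FOPflash, 0.005 μg Renilla, 0.02 μg β-catenin and 0.004 μg TCF4 vectors. Treated 24 h after transfection for 24 h. Dual luciferase read-out, firefly normalized to Renilla, relative to vehicle; triplicate.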

For data set [6], the system named is HCT-116. Briefly: Cytotoxicity against human HCT116 cells assessed as growth inhibition after 24 to 72 hrs by SRB assay. The class given is functional, cell-based. In a few lines: as §2
Data set [7] concerns HCT-116. Briefly: Cytotoxicity against human HCT116 cells assessed as growth inhibition after 24 hrs by SRB assay. In kind it is functional, cell-based. As to conditions: HCT-116, 24 h. In a few lines:
as §2

Data set [8] relates to HCT-116. Kind of data set: Cytotoxicity against human HCT116 cells assessed as growth inhibition at 5 to 20 uM by SRB assay. As to conditions: TDE = time-dependent effect. In kind it is functional, cell-based. In a few lines:
as §2

In data set [9] the test system is Mus musculus. Briefly: In vivo inhibition of Wnt/beta-catenin signaling pathway in human HCT116 cells xenografted in BALB/c-nu mouse assessed as downregulation of MMP7 mRNA expression at 10 to 20 mg/kg, ip administered 3 times per week measured after 4 weeks by real-time PCR analysis. In kind it is functional, organism-based. The settings on record: HCT-116. In a few lines: as §1

Data set [10] deals with Mus musculus. Kind of data set: In vivo inhibition of Wnt/beta-catenin signaling pathway in human HCT116 cells xenografted in BALB/c-nu mouse assessed as downregulation of CCND1 mRNA expression at 10 to 20 mg/kg, ip administered 3 times per week measured after 4 weeks by real-time PCR analysis. The class given is functional, organism-based. The settings on record: HCT-116. In a few lines:
as §1

For data set [11], the system named is HCT-116. Briefly: Inhibition of Wnt/beta-catenin signaling pathway in human HCT116 cells assessed as downregulation of CMYC mRNA expression at 5 to 10 uM after 12 hrs by real-time PCR analysis. In kind it is cell-based. In a few lines:
(§3)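 HCT116 cells treated 12 h. Total RNA by TRI reagent, reverse-transcribed, SYBR Green real-time PCR: 40 cycles of 95 °C 20 s, 56 °C 20 s, 72 °C 30 s. Fold change by 2^−ΔΔCT normalized to β-actin, relative to untreated control; quadruplicate.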

Data set [12] concerns HCT-116. Kind of data set: Inhibition of Wnt/beta-catenin signaling pathway in human HCT116 cells assessed as downregulation of MMP7 mRNA expression at 5 to 10 uM after 12 hrs by real-time PCR analysis. In kind it is cell-based. In a few lines: as §3
The test system of data set [13] is HCT-116. Briefly: Inhibition of Wnt/beta-catenin signaling pathway in human HCT116 cells assessed as downregulation of CCND1 mRNA expression at 5 to 10 uM after 12 hrs by real-time PCR analysis. In kind it is cell-based. In a few lines: as §3
Data set [14] relates to HCT-116. Kind of data set: Antitumor activity against human HCT116 cells xenografted in BALB/c-nu mouse assessed as tumor growth inhibition at 20 mg/kg, ip administered 3 times per week for 4 weeks measured every 2 to 3 days during treatment relative to control. In kind it is functional. The settings on record: HCT-116, ip, route intraperitoneal, read-out: TGI. In a few lines: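 Female BALB/c-nu mice, 4−6 weeks old, acclimated one week, given 2 × 10^6 HCT116 cells sc in the flank. Dosing began near 100 mm3, about day 8; five mice per group. Dose in 0.5% Tween 80 in normal saline, 200 μL ip; controls got vehicle. Tumor volume by caliper = L × W × H/2. Study ended when control tumors averaged ~1300 mm3.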

The test system of data set [15] is Mus musculus. Briefly: Toxicity in BALB/c-nu mouse xenografted with human HCT116 cells assessed as overt toxicity at 10 to 20 mg/kg, ip administered 3 times per week measured for 4 weeks. In kind it is organism-based, HCT-116. Also noted: dose 10-20 mg/kg, route intraperitoneal. As to conditions: in vivo, 672 h. In a few lines: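 Same HCT116 flank xenograft in female BALB/c-nu mice, five per group, dosed ip in 0.5% Tween 80/saline with vehicle controls. Toxicity was judged from lethality and body weight loss, with body weights tracked through the study.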

Data set [16] relates to HCT-116. Briefly: Inhibition of Wnt/beta-catenin signaling pathway in human HCT116 cells assessed as downregulation of AXIN2 mRNA expression at 5 to 10 uM after 12 hrs by real-time PCR analysis. The class given is cell-based. In a few lines: as §3

The source of these data is ChEMBL document CHEMBL2406979, “Antitumor activity of 2-hydroxycinnamaldehyde for human colon cancer cells through suppression of β-catenin signaling” (J Nat Prod, 2013).

Calls of active or inactive are those of the source. The rule behind the calls is not given here.

`O=C/C=C/c1ccccc1O` [2-HYDROXYCINNAMALDEHYDE]: the inhibition result with HCT-116 [1], with Mus musculus [2], in the data set with HCT-116 [5], in the data set on Mus musculus [9], with Mus musculus [10] and with HCT-116 [11] was “Active” each time. Moreover, the inhibition entry in the data set with HCT-116 [12], with HCT-116 [13] and in the data set with HCT-116 [16] was “Active” throughout. In addition, the values for the IC50 with HCT-116 [3], in the data set with HCT-116 [4] and with HCT-116 [7] were 6.62 µM, 6.17 µM and 8.14 µM, respectively. Moreover, the inhibition result with HEK293 is “inactive”. Besides, the Activity result in the data set with HCT-116 [6] was “Dose-dependent effect”; with HCT-116 [8] it was “tde”; with Mus musculus [15], “Non-toxic”. Also, the inhibition in vivo at 20 mg/kg in the data set with HCT-116 [14] stood at 69%.
